Reference: ChEMBL document CHEMBL1125540, “Antiviral and antitumor structure-activity relationship studies on tetracyclic eudistomines” (1992)
≈ marks a conversion by molar mass, not a printed value.

Assays:
Type in all cases: functional
Vero [1] = test: Evaluation for antiviral activity against Sindbis virus in Vero cell cultures (Concentration required to reduce virus-induced cytopathogenicity by 50%); conditions: Chlorocebus sabaeus
In short: (§1)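 Vero cultures were infected with parainfluenza-3, reovirus-1, Sindbis, Coxsackie B4 or Semliki forest virus. Values are concentrations giving 50% reduction of virus-induced cytopathogenicity, or a microscopically detectable alteration of normal cell morphology for cytotoxicity. Each is the average of two separate experiments.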

Vero [2] = test: Evaluation for antiviral activity against parainfluenza-3 virus in Vero cell cultures (Concentration required to reduce virus-induced cytopathogenicity by 50%); conditions: Chlorocebus sabaeus; in short: as §1
Vero [3] = test: Evaluation for antiviral activity against forest virus in Vero cell cultures (Concentration required to reduce virus-induced cytopathogenicity by 50%); conditions: Chlorocebus sabaeus; in short: as §1
HeLa [4] = test: Evaluation for antiviral activity against Coxsackie virus B4 in HeLa cell cultures (Concentration required to reduce virus-induced cytopathogenicity by 50%); conditions: Homo sapiens
In short: (§2)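 HeLa cultures were infected with respiratory syncytial, vesicular stomatitis, Coxsackie B4 or polio-1 virus. The antiviral end-point is 50% reduction of virus-induced cytopathogenicity. Cytotoxicity is the minimum concentration producing microscopically detectable alteration of normal cell morphology.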

HeLa [5] = test: Evaluation for antiviral activity against vesicular stomatitis virus in HeLa cell cultures (Concentration required to reduce virus-induced cytopathogenicity by 50%); conditions: Homo sapiens; in short: as §2
Vero [6] = test: Evaluation in Vero cell cultures for cytotoxicity that is to cause microscopically detectable alteration of normal cell morphology; conditions: Chlorocebus sabaeus; in short: as §1
[7] = Evaluation for antiviral activity against herpes simplex virus-2(Lyons) in primary rabbit kidney cell cultures(PRK) (Concentration required to reduce virus-induced cytopathogenicity by 50%); conditions: Oryctolagus cuniculus
[8] = Evaluation for antiviral activity against vaccinia virus in primary rabbit kidney cell cultures(PRK) (Concentration required to reduce virus-induced cytopathogenicity by 50%); conditions: Oryctolagus cuniculus
HeLa [9] = test: Evaluation in HeLa cell cultures for cytotoxicity that is to cause microscopically detectable alteration of normal cell morphology; conditions: Homo sapiens; in short: as §2
Vero [10] = test: Evaluation for antiviral activity against reo virus-1 in Vero cell cultures (Concentration required to reduce virus-induced cytopathogenicity by 50%); conditions: Chlorocebus sabaeus; in short: as §1
[11] = Evaluation for antiviral activity against vesicular stomatitis virus in primary rabbit kidney cell cultures(PRK) (Concentration required to reduce virus-induced cytopathogenicity by 50%); conditions: Oryctolagus cuniculus
Vero [12] = test: Evaluation for antiviral activity against Coxsackie virus B4 in Vero cell cultures (Concentration required to reduce virus-induced cytopathogenicity by 50%); conditions: Chlorocebus sabaeus; in short: as §1
HeLa [13] = test: Evaluation for antiviral activity against polio virus-1 in HeLa cell cultures (Concentration required to reduce virus-induced cytopathogenicity by 50%); conditions: Homo sapiens; in short: as §2
[14] = Evaluated for antiviral activity against herpes simplex virus-1(KOS) in primary rabbit kidney cell cultures(PRK) (Concentration required to reduce virus-induced cytopathogenicity by 50%); conditions: Oryctolagus cuniculus
[15] = Evaluation in PRK cell cultures for cytotoxicity that is to cause microscopically detectable alteration of normal cell morphology; conditions: Oryctolagus cuniculus
L1210 = test: Inhibitory effect on the proliferation of murine leukemia cells (L1210); conditions: Mus musculus, read-out: ID50 (the source's name)
In short: (§3)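 Proliferation assay in murine leukemia L1210, human T-lymphoblast Molt-4F and human T-lymphocyte MT-4 cells. ID50 is the dose inhibiting tumor cell proliferation by 50%, expressed in μg/mL.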

[16] = Evaluation for antiviral activity against herpes simplex virus-1(TK-) (B2006) in primary rabbit kidney cell cultures(PRK) (Concentration required to reduce virus-induced cytopathogenicity by 50%); conditions: Oryctolagus cuniculus
[17] = Evaluation for antiviral activity against herpes simplex virus-1 (McIntyre) in primary rabbit kidney cell cultures(PRK) (Concentration required to reduce virus-induced cytopathogenicity by 50%); conditions: Oryctolagus cuniculus
MOLT-4F = test: Inhibitory effect on the proliferation of human T-lymphoblast cells (Molt-4F); conditions: read-out: ID50 (the source's name); in short: as §3
[18] = Evaluation for antiviral activity against herpes simplex virus-1(F) in primary rabbit kidney cell cultures(PRK) (Concentration required to reduce virus-induced cytopathogenicity by 50%); conditions: Oryctolagus cuniculus
[19] = Evaluation for antiviral activity against herpes simplex virus-2(G) in primary rabbit kidney cell cultures(PRK) (Concentration required to reduce virus-induced cytopathogenicity by 50%); conditions: Oryctolagus cuniculus
MT4 = test: Inhibitory effect on the proliferation of human T-lymphocyte (MT-4); conditions: read-out: ID50 (the source's name); in short: as §3
[20] = Evaluation for antiviral activity against herpes simplex virus-2(196) in primary rabbit kidney cell cultures(PRK) (Concentration required to reduce virus-induced cytopathogenicity by 50%); conditions: Oryctolagus cuniculus
HeLa [21] = test: Compound was evaluated for antiviral activity against respiratory syncitial virus (long) in HeLa cell cultures (Concentration required to reduce virus-induced cytopathogenicity by 50%); conditions: Homo sapiens; in short: as §2
Influenza A virus = test: Concentration required to reduce influenza virus A (ishikawa) induced cytopathogenicity by 50%
In short: (§4)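 Influenza A and B virus replication in MDCK cultures. Antiviral value is the concentration giving 50% reduction of virus-induced cytopathogenicity. Cytotoxicity is the concentration causing a microscopically detectable change in normal cell morphology.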

MDCK = test: Compound was evaluated in MDCK cell cultures for cytotoxicity that is to cause microscopically detectable alteration of normal cell morphology; conditions: Canis lupus familiaris; in short: as §4
Influenza B virus = test: Concentration required to reduce influenza virus B (singapore) induced cytopathogenicity by 50%; in short: as §4

| SMILES | MIC (Vero [1]) [µg/mL] | MIC (Vero [2]) [µg/mL] | MIC (Vero [3]) [µg/mL] | MIC (HeLa [4]) [µg/mL] | MIC (HeLa [5]) [µg/mL] | MCC (Vero [6]) [µg/mL] | MIC [7] [µg/mL] | MIC [8] [µg/mL] | MCC (HeLa [9]) [µg/mL] | MIC (Vero [10]) [µg/mL] | MIC [11] [µg/mL] | MIC (Vero [12]) [µg/mL] | MIC (HeLa [13]) [µg/mL] | MIC [14] [µg/mL] | MCC [15] [µg/mL] | MIC [16] [µg/mL] | MIC [17] [µg/mL] | MIC [18] [µg/mL] | MIC [19] [µg/mL] | MIC [20] [µg/mL] | also measured |
| --- | --- | --- | --- | --- | --- | --- | --- | --- | --- | --- | --- | --- | --- | --- | --- | --- | --- | --- | --- | --- | --- |
| Cn1c2c(c3ccccc31)CCN1OCSC[C@@H](N)[C@H]21 | > 10 | > 10 | > 10 | > 10 | > 10 | > 40 | > 10 | > 10 | > 10 | > 10 | > 10 | > 10 | > 10 | > 10 | 40 |  |  |  |  |  |  |
| Cn1c2c(c3ccccc31)CCN1OCSC[C@@H](N)[C@@H]21 | 2 (≈ 6.91 µM) | 0.7 (≈ 2.42 µM) | 2 (≈ 6.91 µM) | 7 (≈ 24.2 µM) | 7 (≈ 24.2 µM) | > 20 | 0.7 (≈ 2.42 µM) | 1.5 (≈ 5.18 µM) | > 10 | 1 (≈ 3.46 µM) | 7 (≈ 24.2 µM) | 0.7 (≈ 2.42 µM) | 2 (≈ 6.91 µM) | 3 (≈ 10.4 µM) | > 40 | 7 (≈ 24.2 µM) | 0.7 (≈ 2.42 µM) | 2 (≈ 6.91 µM) | 0.7 (≈ 2.42 µM) | 1 (≈ 3.46 µM) | IC50 (L1210): 0.56 µg/mL (≈ 1.94 µM); IC50 (MOLT-4F): 0.37 µg/mL (≈ 1.28 µM); IC50 (MT4): 0.69 µg/mL (≈ 2.38 µM) |
| N[C@H]1CSCON2CCc3c([nH]c4ccccc34)[C@@H]12 | 20 (≈ 72.6 µM) | 7 (≈ 25.4 µM) | 10 (≈ 36.3 µM) | > 10 | 7 (≈ 25.4 µM) | 40 | 2 (≈ 7.26 µM) | 2 (≈ 7.26 µM) | 40 | 20 (≈ 72.6 µM) | 2 (≈ 7.26 µM) | 7 (≈ 25.4 µM) | > 10 | 2 (≈ 7.26 µM) | > 10 | 7 (≈ 25.4 µM) | 2 (≈ 7.26 µM) | 2 (≈ 7.26 µM) | 2 (≈ 7.26 µM) | 2 (≈ 7.26 µM) | MIC (HeLa [21]): 3 µg/mL (≈ 10.9 µM); IC50 (L1210): 1.24 µg/mL (≈ 4.5 µM); IC50 (MOLT-4F): 1.54 µg/mL (≈ 5.59 µM); MIC (Influenza A virus): 3 µg/mL (≈ 10.9 µM); MCC (MDCK): 40 µg/mL; MIC (Influenza B virus): 3 µg/mL (≈ 10.9 µM) |
| C[C@@H]1CSCON2CCc3c([nH]c4ccccc34)[C@H]12 | 20 (≈ 72.9 µM) | > 40 | > 40 | > 40 | > 40 | > 100 |  | > 100 | 40 | > 40 | > 100 | 20 (≈ 72.9 µM) | > 40 | > 100 | > 100 |  |  |  | > 100 |  |  |
| O[C@@H]1CSCON2CCc3c([nH]c4ccccc34)[C@@H]12 | 20 (≈ 72.4 µM) | > 40 | > 40 | > 40 | > 100 | > 100 |  | > 100 | 100 | > 40 | > 100 | > 40 | > 100 | > 100 | > 100 |  |  |  | > 100 |  | MIC (Influenza A virus): > 1.6 µg/mL; MCC (MDCK): 3 µg/mL; MIC (Influenza B virus): > 1.6 µg/mL |
| Nc1nccc2c1ncn2[C@@H]1C[C@H](CO)[C@@H](O)[C@H]1O [3-DEAZAARISTEROMYCIN A] | 20 (≈ 75.7 µM) | 2 (≈ 7.57 µM) | > 400 | > 400 | 2 (≈ 7.57 µM) | > 400 | > 200 | 0.7 (≈ 2.65 µM) | > 400 | 2 (≈ 7.57 µM) | 2 (≈ 7.57 µM) | 20 (≈ 75.7 µM) | > 400 | > 200 | > 400 | 150 (≈ 568 µM) | > 200 | > 200 | > 200 | > 200 |  |
| O=c1[nH]c(=O)n([C@H]2C[C@H](O)[C@@H](CO)O2)cc1/C=C/Br [BRIVUDINE] | > 400 | > 400 | > 400 | > 400 | > 400 | > 400 | 70 (≈ 210 µM) | 7 (≈ 21 µM) | > 400 | > 400 | > 200 | > 400 | > 400 |  | > 400 | 150 (≈ 450 µM) | 0.02 (≈ 0.06 µM) | 0.02 (≈ 0.06 µM) | 7 (≈ 21 µM) | 70 (≈ 210 µM) |  |
| NC(=O)c1ncn([C@@H]2O[C@H](CO)[C@@H](O)[C@H]2O)n1 [RIBAVIRIN] | 40 (≈ 164 µM) | 20 (≈ 81.9 µM) | 40 (≈ 164 µM) | 70 (≈ 287 µM) | 20 (≈ 81.9 µM) | > 400 | > 200 | 20 (≈ 81.9 µM) | > 400 | 70 (≈ 287 µM) | > 400 | 70 (≈ 287 µM) | 70 (≈ 287 µM) | > 200 | > 400 | > 200 | > 200 | > 200 | > 200 | > 200 | MIC (HeLa [21]): 3 µg/mL (≈ 12.3 µM); MIC (Influenza A virus): 15 µg/mL (≈ 61.4 µM); MCC (MDCK): > 200 µg/mL; MIC (Influenza B virus): 15 µg/mL (≈ 61.4 µM) |
